Measurements: ChEMBL document CHEMBL5108061, “Lectin-Targeted Prodrugs Activated by Pseudomonas aeruginosa for Self-Destructive Antibiotic Release” (J Med Chem, 2022)
≈ marks a conversion by molar mass, not a printed value.

Tests used:
Elastase [1] = target: T1, Elastase (Pseudomonas aeruginosa (strain ATCC 15692 / PAO1 / 1C / PRS 101 / LMG12228), UniProt P14756); experiment: Prodrug activation assessed as LasB- mediated drug release in Pseudomonas aeruginosa PA14 cell supernatant and measured after 24 hrs by HPLC-MS analysis
T1 sequence (P14756 whole entry): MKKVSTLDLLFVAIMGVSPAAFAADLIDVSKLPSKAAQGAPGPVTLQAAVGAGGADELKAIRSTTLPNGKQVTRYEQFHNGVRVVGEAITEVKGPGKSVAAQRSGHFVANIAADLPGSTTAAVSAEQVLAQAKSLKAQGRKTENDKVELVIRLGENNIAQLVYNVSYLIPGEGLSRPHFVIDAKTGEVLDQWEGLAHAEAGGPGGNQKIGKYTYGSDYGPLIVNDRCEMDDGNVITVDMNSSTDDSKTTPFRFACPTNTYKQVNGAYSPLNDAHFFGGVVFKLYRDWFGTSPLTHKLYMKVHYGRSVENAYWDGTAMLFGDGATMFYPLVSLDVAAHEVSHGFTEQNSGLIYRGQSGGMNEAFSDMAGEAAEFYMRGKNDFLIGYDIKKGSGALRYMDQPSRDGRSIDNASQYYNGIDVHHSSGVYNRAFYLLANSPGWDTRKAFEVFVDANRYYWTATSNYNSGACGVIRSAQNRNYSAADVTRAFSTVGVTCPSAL

Pseudomonas aeruginosa [2] = experiment: Antibacterial activity against Pseudomonas aeruginosa PA14 assessed inhibition of bacterial growth incubated for 18 to 20 hrs by broth microdilution method; format: functional; conditions: time 18-20 hrs
Outline: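 Broth microdilution per EUCAST in Müller-Hinton broth II, no matrix preincubation. […] Inoculum from overnight LB-agar colonies adjusted to OD600 0.08–0.13, diluted 1:100, final 5 × 10^5 cfu/mL.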

[3] = Stability in human plasma assessed as half life at 1 uM and measured upto 240 mins by HPLC-MS/MS analysis; format: ADME, cell-free; conditions: 4 h
Outline: (§1)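 Compound at 1 μM final in prewarmed mouse or human plasma (pH 7.4), 37 °C, sampled at 0–240 min; extracted with acetonitrile containing caffeine internal standard; HPLC-MS/MS, peak area normalized to internal standard and time 0; procaine and procainamide controls; ≥3 independent repeats.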

[4] = Metabolic stability in mouse liver microsomes assessed as half life at 100 uM preincubated for 5 mins followed by NADPH addition and measured upto 60 mins by HPLC-MS/MS analysis; format: ADME, Microsome; conditions: time 65 min
Outline: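 Thawed mouse liver microsomes (20 mg/mL stock) were pre-incubated with compound (100 μM stock) in 100 mM phosphate buffer for 5 min at 37 °C. Reactions were started with NADPH (20 mM stock) and run in triplicate at 37 °C with shaking. Samples taken at 0, 5, 15, 30 and 60 min were quenched with acetonitrile and analysed by HPLC-MS/MS. Peak areas were normalised to 0 min, and half-life came from linear regression.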

[5] = Drug uptake in human A549 cells assessed as intracellular accumulation at 10 ug/ml incubated for 15 to 60 mins by HPLC-MS/MS analysis; format: ADME, cell-based; conditions: time 15-60 min, dose 10 µg/ml
Outline: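 A549 cells grown to 95% confluence in DMEM/10% FCS, exposed to 10 μg/mL compound for 15, 30 and 60 min at 37 °C; washed twice with PBS, lysed in MeOH; medium, washes and extracts extracted with MeOH containing caffeine internal standard and quantified by HPLC-MS/MS against calibration/QC samples; technical duplicates, two biological replicates.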

[6] = Metabolic stability in mouse liver microsomes assessed as intrinsic clearance measured per mg protein at 100 uM preincubated for 5 mins followed by NADPH addition and measured upto 60 mins by HPLC-MS/MS analysis; format: ADME, Microsome; conditions: time 65 min, read-out: CLH
Outline: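 Mouse liver microsomes (5 μL of 20 mg/mL) were mixed with 2 μL of 100 μM compound in 100 mM phosphate buffer and warmed 5 min at 37 °C. NADPH (10 μL of 20 mM) started the reaction, run in triplicate at 150 rpm. Samples were quenched with acetonitrile at 0–60 min and read by HPLC-MS/MS. Half-life came from linear regression of the 0-min-normalized areas, and CLint was derived from it.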

[7] = Stability in mouse plasma assessed as half life at 1 uM and measured upto 240 mins by HPLC-MS/MS analysis; format: ADME, cell-free; conditions: 4 h; outline: as §1
[8] = Stability of compound in human blood plasma spiked with Pseudomonas aeruginosa PA14 matrix assessed as hydrolysis of prodrug and measured upto 3 hrs by HPLC-MS/MS analysis; format: ADME, cell-free
Elastase [9] = target: T1, Elastase; experiment: Prodrug activation assessed as LasB-mediated drug release in Pseudomonas aeruginosa PA14 cell supernatant in presence of human blood plasma and measured for 3 hrs by HPLC-MS analysis; format: cell-free
Pseudomonas aeruginosa [10] = experiment: (§2) Antibacterial activity against Pseudomonas aeruginosa PA14 assessed inhibition of bacterial growth preincubated for 3 hrs in matrix containing human blood plasma spiked with Pseudomonas aeruginosa cell culture supernatant in PBS buffer followed by overnight grown bacterial culture addition incubated for 18 to 20 hrs by broth microdilution method; format: functional
Outline: (§3)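 Prodrug serial dilutions in PBS/20% DMSO (1 mM to 1.9 μM) were diluted about 1:20 into matrix. Matrices: plasma 5 mL + PA14 LB-culture sterile filtrate 1 mL + PBS 4 mL; filtrate 1 mL + PBS 9 mL; PBS alone; plasma 5 mL + LB 1 mL + PBS 4 mL. Preincubation was 3 h at 37 °C, or <10 min at room temperature.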

Pseudomonas aeruginosa [11] = experiment: as §2, with “10 mins” for “3 hrs”, “fresh LB medium” for “Pseudomonas aeruginosa cell culture supernatant”, “PBS” for “PBS buffer”; format: functional; outline: as §3
Pseudomonas aeruginosa [12] = experiment: as §2, with “10 mins” for “3 hrs”; format: functional; outline: as §3
[13] = target: Fucose-binding lectin PA-IIL (Pseudomonas aeruginosa (strain ATCC 15692 / DSM 22644 / CIP 104116 / JCM14847 / LMG 12228 / 1C / PRS 101 / PAO1), UniProt Q9HYN5); experiment: Competitive binding affinity to recombinant Pseudomonas aeruginosa PAO1 LecB expressed in Escherichia coli BL21(DE3) incubated for 4 to 8 hrs by fluorescent polarization assay
Fucose-binding lectin PA-IIL, sequence (Q9HYN5 whole entry): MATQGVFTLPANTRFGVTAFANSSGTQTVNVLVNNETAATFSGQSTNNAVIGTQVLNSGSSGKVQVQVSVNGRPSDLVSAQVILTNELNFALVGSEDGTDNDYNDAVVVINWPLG

Pseudomonas aeruginosa [14] = experiment: (§4) Antibacterial activity against Pseudomonas aeruginosa PA14 assessed inhibition of bacterial growth preincubated for 3 hrs in PBS buffer followed by overnight grown bacterial culture addition incubated for 18 to 20 hrs by broth microdilution method; format: functional; conditions: time 21-23 hrs; outline: as §3
Pseudomonas aeruginosa [15] = experiment: as §2, with “fresh LB medium” for “Pseudomonas aeruginosa cell culture supernatant”, “PBS” for “PBS buffer”; format: functional; conditions: time 21-23 hrs; outline: as §3
Pseudomonas aeruginosa [16] = experiment: as §2, with “containing 50%” for “containing”, “and 10%” for “spiked with”, “PBS” for “PBS buffer”; format: functional; conditions: time 21-23 hrs; outline: as §3
Pseudomonas aeruginosa [17] = experiment: Antibacterial activity against Pseudomonas aeruginosa PA14 assessed inhibition of bacterial growth preincubated for 10 mins in PBS buffer followed by overnight grown bacterial culture addition incubated for 18 to 20 hrs by broth microdilution method; format: functional; outline: as §3
Pseudomonas aeruginosa [18] = experiment: as §4, with “3 hrs in matrix containing Pseudomonas aeruginosa cell culture supernatant in PBS” for “3 hrs in PBS”; format: functional; conditions: time 21-23 hrs; outline: as §3
[19] = target: T2, PA-I galactophilic lectin (Pseudomonas aeruginosa (strain ATCC 15692 / PAO1 / 1C / PRS 101 / LMG12228), UniProt Q05097); experiment: Competitive binding affinity to recombinant Pseudomonas aeruginosa LecA expressed in Escherichia coli BL21(DE3) incubated for 30 to 60 mins by fluorescent polarization assay
T2 sequence (Q05097 whole entry): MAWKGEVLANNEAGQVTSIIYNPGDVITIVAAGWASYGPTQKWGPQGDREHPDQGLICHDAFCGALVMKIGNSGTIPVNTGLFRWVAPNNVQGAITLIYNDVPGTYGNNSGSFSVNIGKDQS
Outline: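 Recombinant LecA (E. coli BL21(DE3), galactosyl-sepharose purified) at 40 μM with 20 nM fluorescein-galactoside reporter in TBS/Ca pH 7.4; compounds serially diluted with 30% DMSO co-solvent, technical triplicates; 30–60 min at 22 °C; fluorescence polarization (ex 485/em 535); four-parameter fit with plateaus fixed by pNP-β-D-Gal control; ≥3 independent experiments.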

Row | Structure (SMILES) | MIC (Pseudomonas aeruginosa [2]) | Stability [8] | Drug metabolism (Elastase [9]) | MIC (Pseudomonas aeruginosa [10]) | MIC (Pseudomonas aeruginosa [11]) | MIC (Pseudomonas aeruginosa [12]) | IC50 [13] | MIC (Pseudomonas aeruginosa [14]) | MIC (Pseudomonas aeruginosa [15]) | MIC (Pseudomonas aeruginosa [16]) | MIC (Pseudomonas aeruginosa [17]) | MIC (Pseudomonas aeruginosa [18]) | other results
1 | CC(C)C[C@H](N)C(=O)N[C@@H](C)C(=O)N[C@H]1CCN(c2cc3c(cc2F)c(=O)c(C(=O)O)cn3C2CC2)C1 | 58 µM (≈ 29.9 µg/mL) |  |  |  |  |  |  |  |  |  |  |  | Drug metabolism (Elastase [1]): Metabolite_Notdetected
2 | Cl.N[C@H]1CCN(c2cc3c(cc2F)c(=O)c(C(=O)O)cn3C2CC2)C1 | 0.027 µM |  |  |  |  |  |  |  |  |  |  |  | t1/2 [3]: 2.25 h; half-life at 100 µM [4]: > 1 h; Drug uptake [5]: 2000 ng/mL; microsomal CLint at 100 µM [6]: < 23 µL/min/mg; t1/2 [7]: > 4 h
3 | CC(C)C[C@H](NC(=O)CNC(=O)[C@H](C)NC(=O)c1ccc(S(=O)(=O)NC[C@H]2O[C@@H](C)[C@@H](O)[C@@H](O)[C@@H]2O)cc1)C(=O)N[C@@H](C)C(=O)NC[C@@H]1CCN(c2cc3c(cc2F)c(=O)c(C(=O)O)cn3C2CC2)C1 |  | Stable | Metabolite_Detected | 3.13 µM (≈ 3.13 µg/mL) | ≥ 25 µM | 3.13 µM (≈ 3.13 µg/mL) | 4.29 µM | > 25 µM | 12.5 µM (≈ 12.5 µg/mL) | 1.56 µM (≈ 1.56 µg/mL) | > 25 µM | 1.56 µM (≈ 1.56 µg/mL) | 
4 | O=[N+]([O-])c1ccc(O[C@@H]2O[C@H](CO)[C@H](O)[C@H](O)[C@H]2O)cc1 |  |  |  |  |  |  |  |  |  |  |  |  | IC50 [19]: 61.9 µM
5 | CC(C)C[C@H](N)C(=O)N[C@@H](C)C(=O)NC[C@H]1CCN(c2cc3c(cc2F)c(=O)c(C(=O)O)cn3C2CC2)C1 | 28 µM (≈ 14.8 µg/mL) |  |  |  |  |  |  |  |  |  |  |  | 
6 | CC(C)C[C@H](NC(=O)CNC(=O)[C@H](C)NC(=O)c1ccc(S(=O)(=O)NC[C@H]2O[C@@H](C)[C@@H](O)[C@@H](O)[C@@H]2O)cc1)C(=O)N[C@@H](C)C(=O)N1CCN(c2cc3c(cc2F)c(=O)c(C(=O)O)cn3C2CC2)CC1 |  | Stable | Metabolite_Notdetected | ≥ 25 µM | ≥ 25 µM | ≥ 25 µM | 4.63 µM | > 25 µM | ≥ 25 µM | ≥ 25 µM | > 25 µM | ≥ 25 µM | 
